Rows were chosen to be rich in hits. Some 4.7% of all compounds tested hit in one or more screens of this group.
RGS4 act: RGS4 potentiators or activators, primary screen, cell-based, HEK293 M3R inducible RGS4, calcium flux. B-score at 10 µM. carbachol calcium flux Fluo4; hits give low values. actives 0.92% (n = 310,000). AID 463111, 2010;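 active = B-score of the integrated calcium signal more than 4 SD below the library mean, with starting fluorescence not abnormally high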;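 note: negative B-score means reduced calcium response which marks RGS4 activation or potentiation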
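System – HEK293 FlpIn-TREx cells, stable M3R, doxycycline-inducible RGS4 · Reagent – ECmax carbachol challenge · Times – compound preincubation 20 min at room temperature before agonist · Technique – Fluo4 fluorescence kinetic imaging of calcium · Measure – B score of integrated Fluo4 ratio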
MrgX1 PAM: positive allosteric modulators of MrgX1, primary screen, HEK293 cells, Fluo-4 calcium flux | FDSS; hits give high values | B-score at 10 µM | actives 0.63% (n = 310,000) | AID 588675, 2011;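 active = plate-corrected calcium response at least 3 library SD above typical, normal starting fluorescence, not activating the receptor alone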;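 note: compound read alongside a low EC10 to EC30 dose of BAM8-22 agonist; peak minus trough fluorescence over baseline measured at the second addition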
RGS4 block: RGS4 inhibitors, primary screen, cell-based, HEK293 M3R inducible RGS4, calcium flux | Fluo-4 calcium flux; hits give high values; triggered by carbachol at its EC20 | B-score at 10 µM | actives 0.45% (n = 310,000) | AID 463165, 2010;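 active = B-score, a plate-corrected calcium signal, over three deviations above library mean, with baseline fluorescence within five deviations of library mean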;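 note: RGS4 expression induced by doxycycline in cells with stable M3 receptor; B-score is computed from the integrated fluorescence ratio over baseline after carbachol; higher B-score means a larger calcium signal and so more RGS4 inhibition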
MrgX1 ag: agonists of human MrgX1 receptor, primary screen, HEK293 cells, Fluo-4 calcium flux. actives 0.44% (n = 310,000). AID 588627, 2011. Mas-related G-protein coupled receptor member X1 (Homo sapiens), Q96LB2. Fluo-4 calcium fluorescence, agonist mode; hits give high values. B-score at 10 µM;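 active = calcium response B-score plate-corrected fluorescence ratio at least 3 library SD, with starting fluorescence B-score inside 5 SD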
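times = overnight plating, then 30 min 37 °C plus 30 min room-temperature dye loading | assay system = stable human MrgX1 HEK293 cell line | input = fifteen thousand cells per well | signal = kinetic calcium dye fluorescence, Fluo-4 NW | dosing = compound delivered in addition one of three | read-out = B-scored fluorescence response ratio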
KCC2 mod: KCC2 cotransporter modulators, thallium flux, primary screen, cell-based, HEK293 KCC2, FluoZin-2 fluorescence, MLSMR; Solute carrier family 12 member 5 (Homo sapiens), Q9H2X9; KCC2 cells, thallium flux FluoZin-2 fluorescence; B-score of Tl+ flux slope (higher = more flux/activation; lower = inhibition) at 10 µM; actives 2.2% (n = 190,000); AID 1456, 2008;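 active = thallium flux slope and its plate-corrected score both differing from the plate sample mean at a set confidence after two filtering rounds, in either direction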;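 note: slope of fluorescence scaled to starting intensity during 10 to 20 s after thallium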
Target sequence (Q9H2X9 whole entry, looked up): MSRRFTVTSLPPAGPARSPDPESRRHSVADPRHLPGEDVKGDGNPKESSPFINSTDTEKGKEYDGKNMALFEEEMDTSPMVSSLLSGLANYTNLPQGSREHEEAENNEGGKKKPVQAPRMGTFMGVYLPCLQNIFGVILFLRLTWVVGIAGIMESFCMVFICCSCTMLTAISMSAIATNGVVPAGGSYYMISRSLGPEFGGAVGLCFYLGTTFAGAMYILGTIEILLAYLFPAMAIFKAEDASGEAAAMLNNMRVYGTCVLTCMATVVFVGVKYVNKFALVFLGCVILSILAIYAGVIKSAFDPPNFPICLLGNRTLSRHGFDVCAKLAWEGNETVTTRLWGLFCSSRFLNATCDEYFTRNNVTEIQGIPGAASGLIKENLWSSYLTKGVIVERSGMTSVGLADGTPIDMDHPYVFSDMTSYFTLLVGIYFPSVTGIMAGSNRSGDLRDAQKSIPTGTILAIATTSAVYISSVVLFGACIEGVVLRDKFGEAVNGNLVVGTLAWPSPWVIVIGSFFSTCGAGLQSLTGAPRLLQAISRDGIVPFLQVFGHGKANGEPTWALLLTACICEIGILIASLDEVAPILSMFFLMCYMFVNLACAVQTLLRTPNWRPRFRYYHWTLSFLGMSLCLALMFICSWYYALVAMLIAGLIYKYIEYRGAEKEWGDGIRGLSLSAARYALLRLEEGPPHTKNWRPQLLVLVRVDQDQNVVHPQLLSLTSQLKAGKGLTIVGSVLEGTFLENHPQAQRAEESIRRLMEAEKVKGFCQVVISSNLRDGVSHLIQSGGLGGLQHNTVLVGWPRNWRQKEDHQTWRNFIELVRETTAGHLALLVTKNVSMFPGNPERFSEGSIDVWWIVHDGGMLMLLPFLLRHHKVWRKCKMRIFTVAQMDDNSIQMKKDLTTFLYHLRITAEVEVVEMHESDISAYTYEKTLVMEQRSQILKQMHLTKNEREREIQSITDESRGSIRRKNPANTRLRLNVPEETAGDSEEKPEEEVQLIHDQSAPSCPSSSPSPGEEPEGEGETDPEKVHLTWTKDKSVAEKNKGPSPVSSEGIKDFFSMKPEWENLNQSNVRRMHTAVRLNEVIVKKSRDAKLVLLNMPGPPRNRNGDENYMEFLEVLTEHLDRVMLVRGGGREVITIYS
MrgX1 antagonist: antagonists of human MrgX1 receptor, primary screen, HEK293 cells, Fluo-4 calcium flux; actives 1.3% (n = 310,000); Mas-related G-protein coupled receptor member X1 (Homo sapiens), Q96LB2; B-score at 10 µM; BAM8-22 antagonism; hits give low values;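 active = calcium-response B-score plate-corrected more than 3 library SD below zero, starting fluorescence within 5 deviations, no agonist response on first addition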;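 note: peak minus trough fluorescence over baseline after final BAM8-22 challenge near maximal dose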
MrgX1 antag conf: MrgX1 receptor antagonists, duplicate retest, confirmation, HEK293 cells, Fluo-4 calcium flux. BAM8-22 calcium flux; hits give low values. shares compounds with MrgX1 antagonist. remaining BAM8-22 calcium response % of control (hits give low values), % at 10 µM. AID 602420, 2012. actives 19% (n = 2,300);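 active = remaining agonist calcium response no higher than 100% minus 3 SD of agonist-only control wells, with starting fluorescence near control levels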;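 note: agonist BAM8-22 given at a near maximal EC90 to ECmax level; peak minus minimum fluorescence divided by baseline after agonist addition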
HEK293 Ca flux: nonspecific calcium signal in parental HEK293, confirmation, counter-screen for MrgX1 antagonist project, parental HEK293 cells, Fluo-4 calcium flux; shares compounds with MrgX1 antagonist; Fluo-4 calcium fluorescence, FDSS; fluorescence ratio F(max-min)/F0 at 10 µM; actives 2% (n = 4,000);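 active = duplicate-averaged calcium fluorescence ratio at least three times the standard deviation of buffer wells, a nonspecific response in parental cells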
HEK293 Ca counter: calcium response in parental HEK293 cells, primary screen, counter-screen for MrgX1 allosteric activator project, cell-based, Fluo-4 calcium flux, duplicate | shares compounds with MrgX1 antagonist | fluorescence ratio F(max-min)/F0 at 10 µM | Fluo-4 fluorescence ratio; hits give high values | AID 624114, 2012 | actives 0.4% (n = 4,000);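 active = calcium fluorescence ratio, averaged over duplicates, at least 3 SD of the buffer-well ratio, meaning a nonspecific response in receptor-free cells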;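 note: untransfected parental HEK293 lacking MrgX1 used as counterscreen for MrgX1 allosteric activators; fluorescence change taken during the second addition on a kinetic imager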
HEK293 Ca cntr2: calcium response in parental HEK293 cells, primary screen, counter-screen for MrgX1 agonist project, cell-based, Fluo-4 calcium flux, duplicate, agonist mode. fluorescence ratio F(max-min)/F0 at 10 µM. Fluo-4 calcium fluorescence (FDSS); hits give high values. shares compounds with MrgX1 antagonist. actives 8.7% (n = 4,000);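 active = calcium fluorescence ratio at least three times the spread of buffer wells, meaning a non-specific response in parental cells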
* marks the source's active call; other numbers are inactive results.

What do the screens show for `COC(=O)C(NC(=O)c1ccccc1)c1ccccc1` (centres undefined)?
RGS4 act: inactive; MrgX1 PAM: inactive; RGS4 block: inactive; MrgX1 ag: inactive; KCC2 mod: 1.38; MrgX1 antagonist: -9.39*; MrgX1 antag conf: inactive; HEK293 Ca flux: inactive; HEK293 Ca counter: inactive; HEK293 Ca cntr2: inactive

Results for O=C1CCc2cc(S(=O)(=O)N3CCN(c4ccccc4F)CC3)ccc2N1 ?
RGS4 act: inactive; MrgX1 PAM: inactive; RGS4 block: inactive; MrgX1 ag: inactive; MrgX1 antagonist: -4.99*; MrgX1 antag conf: inactive; HEK293 Ca flux: inactive; HEK293 Ca counter: inactive; HEK293 Ca cntr2: inactive

Results for Cc1ccc2[nH]c3c(c2c1)CCc1cn[nH]c1-3 ?
RGS4 act: inactive; MrgX1 PAM: inactive; RGS4 block: inactive; MrgX1 ag: inactive; KCC2 mod: 0.222; MrgX1 antagonist: -4.87*; MrgX1 antag conf: inactive; HEK293 Ca flux: inactive; HEK293 Ca counter: inactive; HEK293 Ca cntr2: inactive

Results for Cn1cccc1/C=N/n1c(-c2ccc(Cl)cc2)n[nH]c1=S ?
RGS4 act: inactive; MrgX1 PAM: inactive; RGS4 block: inactive; MrgX1 ag: inactive; MrgX1 antagonist: inactive

What do the screens show for `Cc1nnc(NC(=O)c2ccc(S(=O)(=O)N(C)Cc3ccccc3)cc2)o1`?
RGS4 act: inactive; MrgX1 PAM: inactive; RGS4 block: inactive; MrgX1 ag: inactive; MrgX1 antagonist: inactive

Results for Cc1nc(C)c(-c2csc(Nc3ccccn3)n2)s1 ?
RGS4 act: inactive; MrgX1 PAM: inactive; RGS4 block: inactive; MrgX1 ag: inactive; MrgX1 antagonist: inactive

Results for CC(NC(=O)CSc1nc2ccc(N)cc2s1)c1ccccc1 (centres undefined) ?
RGS4 act: inactive; MrgX1 PAM: inactive; RGS4 block: inactive; MrgX1 ag: inactive; KCC2 mod: 0.545; MrgX1 antagonist: -5.53*; MrgX1 antag conf: inactive; HEK293 Ca flux: inactive; HEK293 Ca counter: inactive; HEK293 Ca cntr2: inactive

What do the screens show for `Cc1cc(C)cc(NC(=O)C2CCN(S(=O)(=O)c3ccc4[nH]c(=O)ccc4c3)CC2)c1`?
RGS4 act: inactive; MrgX1 PAM: inactive; RGS4 block: inactive; MrgX1 ag: inactive; MrgX1 antagonist: -6.36*; MrgX1 antag conf: inactive; HEK293 Ca flux: inactive; HEK293 Ca counter: inactive; HEK293 Ca cntr2: inactive

Results for COc1ccc(C(=O)Oc2ccc3c(C)cc(=O)oc3c2C(C)=O)cc1 ?
RGS4 act: inactive; MrgX1 PAM: inactive; RGS4 block: inactive; MrgX1 ag: inactive; KCC2 mod: -0.548; MrgX1 antagonist: -4.62*; MrgX1 antag conf: inactive; HEK293 Ca flux: inactive; HEK293 Ca counter: inactive; HEK293 Ca cntr2: inactive

Results for CC1CCN(CCCNC(=O)c2nn(C)c3c2CS(=O)(=O)c2ccccc2-3)CC1 ?
RGS4 act: inactive; MrgX1 PAM: inactive; RGS4 block: inactive; MrgX1 ag: inactive; MrgX1 antagonist: inactive

Results for CCN(C(=O)CSc1nc2ccccc2o1)C1CCS(=O)(=O)C1 (centres undefined) ?
RGS4 act: inactive; MrgX1 PAM: inactive; RGS4 block: inactive; MrgX1 ag: inactive; MrgX1 antagonist: -4.72*; MrgX1 antag conf: inactive; HEK293 Ca flux: inactive; HEK293 Ca counter: inactive; HEK293 Ca cntr2: inactive

Results for COc1cccc(C(C(=O)NC2CCCC2)N(C(=O)CNC(=O)c2ccco2)c2cccnc2)c1 (centres undefined) ?
RGS4 act: inactive; MrgX1 PAM: inactive; RGS4 block: inactive; MrgX1 ag: inactive; MrgX1 antagonist: inactive

How did CCn1cc(C2=NOC(C(=O)Nc3c(C)nn(Cc4ccc(F)cc4)c3C)C2)c(C)n1 (centres undefined) do in these assays?
RGS4 act: inactive; RGS4 block: inactive; KCC2 mod: 0.478

What do the screens show for `COc1ccc(C(=O)COC(=O)Cc2n[nH]c(=O)c3ccccc23)c(OC)c1`?
RGS4 act: inactive; MrgX1 PAM: inactive; RGS4 block: inactive; MrgX1 ag: inactive; MrgX1 antagonist: -8.16*; MrgX1 antag conf: inactive; HEK293 Ca flux: inactive; HEK293 Ca counter: inactive; HEK293 Ca cntr2: inactive

Results for CCOc1cc(/C=C(\C#N)C(=O)Nc2cccc(C(=O)O)c2)cc(Br)c1OC(=O)c1ccc(OC)cc1 ?
RGS4 act: -8.12*; MrgX1 PAM: inactive; RGS4 block: inactive; MrgX1 ag: inactive; MrgX1 antagonist: -10.3*; MrgX1 antag conf: inactive; HEK293 Ca flux: inactive; HEK293 Ca counter: inactive; HEK293 Ca cntr2: 49.9*

Results for O=C(COc1cccc2ccccc12)Nc1cc(Cl)ccc1C(=O)O ?
RGS4 act: inactive; MrgX1 PAM: inactive; RGS4 block: inactive; MrgX1 ag: inactive; MrgX1 antagonist: -7.55*; MrgX1 antag conf: 61.7%*; HEK293 Ca flux: inactive; HEK293 Ca counter: inactive; HEK293 Ca cntr2: inactive

What do the screens show for `COc1cccc(NC(=O)CNC(=O)c2ccc(F)cc2)c1`?
MrgX1 PAM: inactive; MrgX1 ag: inactive; KCC2 mod: 0.405; MrgX1 antagonist: inactive
